Experimental data published in article PMC12034384 (ImmunoHorizons, 2025).

Assays:
Jurkat = experiment: Cytotoxicity of peptides; format: cell-based, human; settings: Fig. S1; concentrations up to 100 μM
Jurkat cells = experiment: IL-2 production after anti-CD3/anti-CD28 stimulation, ELISA; format: cell-based, human; settings: 30 min preincubation, immobilized anti-CD3 (3 μg/ml)/anti-CD28 (1 μg/ml) 48 h, n = 4
Method in brief: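 Jurkat cells were kept in RPMI 1640 with 10% FBS and 50 μM 2-mercaptoethanol. They were preincubated 30 min with test peptide or control peptide, then stimulated 48 h on immobilized anti-human CD3 (OKT3, 3 μg/ml) plus anti-CD28 (CD28.8, 1 μg/ml). Human IL-2 in supernatant was measured by ELISA. Mean ± SEM of 4 independent experiments, Sidak's test.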

STAP-1–ITK interaction = experiment: Coimmunoprecipitation, STAP-1–ITK interaction; format: binding, human; settings: Fig. 2G
EL-4 cells = experiment: Spontaneous proliferation of EL-4 cells; format: cell-based, murine; settings: 30 min preincubation, WST-8, n = 3
Method in brief: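 Murine EL-4 T lymphoma cells were grown in RPMI 1640 with 10% FBS and 50 μM 2-mercaptoethanol without stimulation. They were preincubated 30 min with test or control peptide, and spontaneous proliferation was read with WST-8 reagent. Mean ± SEM of 3 independent experiments; Sidak's multiple comparisons.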

murine CD4+ T cells = experiment: IL-2 production of murine CD4+ T cells after anti-CD3/anti-CD28, ELISA; format: cell-based; settings: 30 min preincubation, anti-CD3/anti-CD28 48 h, n = 4
Method in brief: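 CD4⁺ T cells were purified from mouse spleen with a CD4⁺ isolation kit and cultured in RPMI 1640, 10% FBS, 50 μM 2-mercaptoethanol. After 30 min preincubation with test or control peptide, cells were stimulated 48 h on immobilized anti-mouse CD3 (145-2C11, 3 μg/ml) plus anti-CD28 (PV-1, 1 μg/ml). Mouse IL-2 in supernatant was measured by ELISA. Mean ± SEM, n = 4 independent experiments, Sidak's test.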

[1] = system: Ramos human B lymphoma cells; experiment: Spontaneous proliferation of Ramos cells; format: cell-based
[2] = system: HeLa human epithelial-like cells; experiment: Spontaneous proliferation of HeLa cells; format: cell-based
murine B cells = experiment: IgM-mediated IL-6 and IL-10 production in murine B cells; format: cell-based; settings: compared with iCont-treated B cells
EAE mice = experiment: Experimental autoimmune encephalomyelitis; format: in vivo, C57BL/6 mice
mice = experiment: Tolerability in treated mice; format: in vivo; settings: within the effective concentration range; data not shown
[3] = cited from earlier work
[4] = EAE mice, 40 µg/mouse i.v., vs iCont, n = 5
[5] = EAE mice, day 14 after MOG immunization, vs iCont, n = 10 to 12
[6] = EAE mice, day 14 after MOG immunization, vs iCont, n = 10 to 14

RRRRRRRRGGEYEHYWTELRGTTLFFYTD [N41-59]
cytotoxicity (Jurkat): did not show significant cytotoxicity up to the concentration of 100 μM

RRRRRRRRGGDLTCLTEQNSTEKNCAKFTL [N73-92]
cytotoxicity (Jurkat): high cytotoxicity at the concentration of 100 μM

RRRRRRRRGGTTLFF [iSP1]
IL-2 production following TCR stimulation (Jurkat cells): suppressed by iSP1 treatment in a concentration-dependent manner
STAP-1–ITK interaction (STAP-1–ITK interaction): suppressed
spontaneous cell proliferation (EL-4 cells): exhibited suppressed cell proliferation
IL-2 production upon TCR stimulation (murine CD4+ T cells): inhibited in CD4^+ T cells
spontaneous proliferation [1]: did not inhibit
spontaneous proliferation [2]: did not inhibit
IgM-mediated IL-6 production (murine B cells): no inhibition
IgM-mediated IL-10 production (murine B cells): no inhibition
area under the curve of EAE clinical score (EAE mice; 40 µg/mouse i.v. every other day, days 8–20, vs iCont, n = 20): significantly lower
demyelination in spinal cord (Luxol Fast Blue staining) (EAE mice; [4]): suppressed
immune cell infiltration in spinal cord (H&E staining) (EAE mice; [4]): suppressed
frequency of Th1 cells (IFN-γ expressing) among CD4+ cells in CNS (EAE mice; [5]): significantly lower
frequency of Th17 cells (IL-17 expressing) among CD4+ cells in CNS (EAE mice; [5]): significantly lower
absolute number of Th1 cells (IFN-γ expressing CD4+ T cells) in CNS (EAE mice; [6]): significantly lower
absolute number of Th17 cells (IL-17 expressing CD4+ T cells) in CNS (EAE mice; [6]): significantly lower
abnormal phenotypes in treated mice (mice): did not show any abnormal phenotypes
stability of cell-penetrating R8 sequence in vivo [3]: unstable and easy to dissociate in vivo

RRRRRRRRGGPLYFEGFLLIKRSGYREYE [N26-43]
cytotoxicity (Jurkat): high cytotoxicity from the concentration of 3 μM

RRRRRRRRGGRRIFQERLKITALPLYFEGF [N12-31]
cytotoxicity (Jurkat): high cytotoxicity from the concentration of 3 μM

RRRRRRRRGGTDKKSIIYVDKLDIVDLTCL [N58-77]
cytotoxicity (Jurkat): high cytotoxicity from the concentration of 3 μM
